Laboratory results taken from ChEMBL document CHEMBL2385015, “Alkaloids and polyketides from Penicillium citrinum, an endophyte isolated from the Moroccan plant Ceratonia siliqua” (J Nat Prod, 2013).
pIC50: −log10 of the molar value. The source made the active and inactive calls. The rule behind the calls is not given here.

Tests used:
Staphylococcus aureus = experiment: Antibacterial activity against Staphylococcus aureus ATCC 29213 at 64 ug/mL by broth microdilution method; type: functional, organism-based
Streptococcus pneumoniae = experiment: Antibacterial activity against Streptococcus pneumoniae ATCC 49619 at 64 ug/mL by broth microdilution method; type: functional, organism-based
Escherichia coli = experiment: Antibacterial activity against Escherichia coli ATCC 25922 at 64 ug/mL by broth microdilution method; type: functional, organism-based
L5178Y = experiment: Cytotoxicity against mouse L5178Y cells by MTT assay; type: functional, cell-based
Summary of the method: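 Growth of L5178Y mouse lymphoma cells measured by MTT (microculture tetrazolium) assay relative to untreated controls. Medium with 0.1% EGMME–DMSO served as negative control and the depsipeptide kahalalide F as positive control.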

SMILES | Activity (Staphylococcus aureus) | Activity (Streptococcus pneumoniae) | Activity (Escherichia coli) | pIC50 (L5178Y)
COc1cc(O)c(C)c2cc(C)ncc12 | inactive | inactive | inactive | < 5.00
C[C@@H]1C[C@@](C)(O)Cc2ccc(CO)c(/C=C/C=C/C(=O)O)c21 | inactive | inactive | inactive | < 5.00
O=C1c2c([nH]c3ccccc3c2=O)C2CCCN12 (centres undefined) | inactive | inactive | inactive | < 5.00
COc1cc(O)c(C)c2c1[C@@H](c1ccc3n1C(=O)c1c-3[nH]c3ccccc3c1=O)O[C@@H](C)C2 [CITRIQUINOCHROMAN] | inactive | inactive | inactive | 5.21
CC1=C[C@H](O)[C@H]2C[C@@H](CO)C[C@@H](C)[C@@H]2[C@H]1/C=C/C=C/C(=O)O | inactive | inactive | inactive | < 5.00
CC(=O)c1c(CC(=O)O)cc(O)c(C)c1O | inactive | inactive | inactive | < 5.00
